The source of these data is article PMC3127012 (European Journal of Nuclear Medicine and Molecular Imaging, 2011).

The series can be described thus: Biodistribution: uptake of 111In-labelled peptides in normal tissues. The class given is in vivo, mice. The essentials:
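Female athymic BALB/c mice with s.c. A431-CCK2R (2 × 10^6 cells, left flank) and mock-transfected A431 (right flank) tumours, ~0.1–0.2 g after ~10 days; n = 5/group. 111In-DOTA-peptide (11 GBq/μmol, >95% radiochemical purity) injected into the tail vein. Blood and organs were dissected at 1 and 4 h p.i., weighed, and gamma-counted; %ID/g, mean ± SD. Blocking group: 1,000-fold molar excess of unlabelled peptide, dissected at 4 h.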

Bounds are passed on as bounds.

A word on the tissue uptake: it is the share of the injected amount in each gram of the tissue. Low values mean little accumulation, high ones strong accumulation. Compound `CSCC[C@H](NC(=O)[C@H](Cc1c[nH]c2ccccc12)NC(=O)CNC(=O)[C@H](Cc1ccc(O)cc1)NC(=O)[C@H](C)NC(=O)[C@H](CCC(=O)O)NC(=O)[C@H](CCC(=O)O)NC(=O)[C@H](CCC(=O)O)NC(=O)[C@H](CCC(=O)O)NC(=O)[C@H](CCC(=O)O)NC(=O)[C@@H](CCC(=O)O)NC(=O)CN1CCN(CC(=O)O)CCN(CC(=O)O)CCN(CC(=O)O)CC1)C(=O)N[C@@H](CC(=O)O)C(=O)N[C@@H](Cc1ccccc1)C(N)=O` [MG0] returned a tissue uptake (mouse, in vivo, iv, 370 kBq (0.03 nmol)) of over 48 %ID/g. For the compound “DOTA-Gly-Ser-Cys-(Glu-Ala-Tyr-Gly-Trp-Nle-Asp-Phe-NH2)2 [MGD5]”, where the note is “BALB/c nude mice, 111In-labelled peptide, 1 h p.i.”, the “blood levels relative to the other peptides investigated” value was “tenfold higher”.
